ChEMBL document CHEMBL4304784, “Discovery of new potent dual sigma receptor/GluN2b ligands with antioxidant property as neuroprotective agents” (Eur J Med Chem, 2019)
Converted amounts (≈) assume the structure as drawn.

Assays:
[1] = Selectivity ratio of Ki for sigma2 receptor in rat liver membranes to Ki for GluN1a/GluN2B (unknown origin) expressed in mouse L(tk-) cell membranes; type: cell-based
[2] = Cytotoxicity against human SH-SY5Y cells assessed as cell viability at 25 uM incubated for 48 hrs by MTT assay (reference value: 100 +/- 12.00%); type: cell-based; conditions: read-out: Activity
In short: (§1)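 Cells kept in DMEM Glutamax with 10% FBS and antibiotic/antimycotic at 37 °C, 5% CO2. Plated at 2x10^3 cells/well 24 h before dosing. Compounds taken from DMSO and diluted in medium, final DMSO ≤1.0%. Exposure 48 h, then MTT added for 4 h at 37 °C. Read as A595 minus A655. Triplicates, at least three independent experiments, mean ± SEM.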

[3] = Selectivity ratio of Ki for sigma1 receptor in guinea pig brain membranes to Ki for sigma2 receptor in rat liver membranes; type: cell membranes
[4] = target: T1, Glutamate NMDA receptor; GRIN1/GRIN2B (Homo sapiens, UniProt Q05586+Q13224); experiment: Potency index, ratio of ifenprodil Ki to test compound Ki for displacement of [3H]ifenprodil from GluN1a/GluN2B (unknown origin) expressed in mouse L(tk-) cell membranes
[5] = Cytotoxicity against human HeLa cells assessed as cell viability at 100 uM incubated for 48 hrs by MTT assay relative to control; type: cell-based; conditions: read-out: Activity; in short: as §1
[6] = Cytotoxicity against human HeLa cells assessed as cell viability at 10 uM incubated for 48 hrs by MTT assay relative to control; type: cell-based; conditions: read-out: Activity; in short: as §1
[7] = Cytotoxicity against human HeLa cells assessed as decrease in cell viability incubated for 48 hrs by MTT assay; type: cell-based; conditions: read-out: LD50
In short: (§2)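 Cells kept in DMEM Glutamax with 10% FBS and antibiotic/antimycotic at 37 °C, 5% CO2. Seeded 24 h before dosing (SH-SY5Y at 2x10^3 cells/well). Compounds in DMSO serially diluted in medium, final DMSO 1.0%, exposure 48 h. MTT added for 4 h at 37 °C, read A595 minus A655. LD50 from linear regression of dose-log response curves; triplicates, three experiments, mean ± SEM.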

[8] = Antioxidant activity assessed as H2O2 radical scavenging activity; type: functional
In short: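 Compounds at 0.05, 0.1, 0.2 and 0.4 mg/mL in phosphate buffer pH 7.4. 0.353 mL of 4 mM H2O2 in phosphate buffer added to 2.0 mL of each solution, absorbance read at 239 nm. Percent inhibition calculated from absorbances relative to control. Triplicate, mean ± SEM.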

[9] = Cytotoxicity against human HeLa cells assessed as cell viability at 50 uM incubated for 48 hrs by MTT assay relative to control; type: cell-based; conditions: read-out: Activity; in short: as §1
[10] = target: T2, Sigma intracellular receptor 2 (Rattus norvegicus, UniProt Q5U3Y7); experiment: Displacement of [3H]-di-o-tolylguanidine from sigma2 receptor in rat liver membranes in the presence of sigma1 receptor ligand (+)-pentazocine incubated for 120 mins by scintillation counting method; type: cell membranes
T2 sequence (Q5U3Y7 whole entry): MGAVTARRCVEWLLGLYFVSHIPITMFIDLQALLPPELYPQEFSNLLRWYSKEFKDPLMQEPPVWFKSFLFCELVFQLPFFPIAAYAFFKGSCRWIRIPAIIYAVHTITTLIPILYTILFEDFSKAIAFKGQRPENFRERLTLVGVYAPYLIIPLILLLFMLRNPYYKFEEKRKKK
In short: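 Rat liver membranes (about 100 µg protein) with 3 nM [3H]di-o-tolylguanidine in 50 mM TRIS pH 8.0 containing 500 nM (+)-pentazocine, at rt. Non-specific binding defined with 10 µM unlabeled DTG. Concentrations 10^-5 to 10^-10 M, in duplicate. 120 min, filtration, scintillation counting. Three independent experiments, mean ± SEM.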

[11] = Cytotoxicity against human SH-SY5Y cells assessed as cell viability at 10 uM incubated for 48 hrs by MTT assay (reference value: 100 +/- 12.00%); type: cell-based; conditions: read-out: Activity; in short: as §1
[12] = Cytotoxicity against human HeLa cells assessed as cell viability at 25 uM incubated for 48 hrs by MTT assay relative to control; type: cell-based; conditions: read-out: Activity; in short: as §1
[13] = Cytotoxicity against human SH-SY5Y cells assessed as decrease in cell viability incubated for 48 hrs by MTT assay; type: cell-based; conditions: read-out: LD50; in short: as §2
[14] = Cytotoxicity against human SH-SY5Y cells assessed as cell viability at 50 uM incubated for 48 hrs by MTT assay (reference value: 100 +/- 12.00%); type: cell-based; conditions: read-out: Activity; in short: as §1
[15] = Cytotoxicity against human Hep3B cells assessed as cell viability at 100 uM incubated for 48 hrs by MTT assay relative to control; type: cell-based, Hep 3B2; conditions: read-out: Activity; in short: as §1
[16] = Antioxidant activity assessed as ABTS radical scavenging activity incubated for 40 mins; type: functional
In short: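 Test compound at 0.05, 0.1, 0.2 and 0.4 mg/mL (200 µL) added to 1.8 mL ethanolic ABTS 7mM. Incubated 40 min at room temperature, absorbance read at 735 nm against ABTS solution. Percent inhibition computed from absorbances and used to derive IC50. Triplicate, mean ± SEM; ascorbic acid as reference.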

[17] = Cytotoxicity against human Hep3B cells assessed as cell viability at 25 uM incubated for 48 hrs by MTT assay relative to control; type: cell-based, Hep 3B2; conditions: read-out: Activity; in short: as §1
[18] = target: T1, Glutamate NMDA receptor; GRIN1/GRIN2B; experiment: Displacement of [3H]ifenprodil from GluN1a/GluN2B (unknown origin) expressed in mouse L(tk-) cell membranes after 120 mins by solid scintillation counting method
In short: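 Membranes (about 20 μg protein) from mouse L(tk-) cells stably carrying GluN1a/GluN2B, induced with 4 μM dexamethasone and 4 μM ketamine for 24 h. Incubated with 5 nM [3H]ifenprodil in 5 mM TRIS/1 mM EDTA pH 7.5 at 37 °C, 120 min. Non-specific binding defined with 10 μM ifenprodil.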

[19] = Cytotoxicity against human Hep3B cells assessed as cell viability at 10 uM incubated for 48 hrs by MTT assay relative to control; type: cell-based, Hep 3B2; conditions: read-out: Activity; in short: as §1
[20] = Cytotoxicity against human SH-SY5Y cells assessed as cell viability at 100 uM incubated for 48 hrs by MTT assay (reference value: 100 +/- 12.00%); type: cell-based; conditions: read-out: Activity; in short: as §1
[21] = target: Sigma non-opioid intracellular receptor 1 (Cavia porcellus, UniProt Q60492); experiment: Displacement of [3H]-(+)-pentazocine from sigma1 receptor in guinea pig brain cortex membranes incubated for 120 mins by solid scintillation counting method; type: cell membranes
In short: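 Guinea pig brain cortex membranes (about 100 µg protein) with 2 nM [3H]-(+)-pentazocine in 50 mM TRIS pH 7.4 at 37 °C. Non-specific binding defined with 10 µM unlabeled (+)-pentazocine. Six concentrations, 10^-5 to 10^-10 M, in duplicate. 120 min with shaking, filtration, solid scintillator counting.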

[22] = tested on: SH-SY5Y; experiment: Neuroprotective activity against H2O2-induced toxicity in human SH-SY5Y cells assessed as cell viability at 25 uM pretreated for 48 hrs followed by H2O2 challenge and measured after 4 hrs by MTT assay (reference value: 18 +/- 2.64%); type: functional; conditions: read-out: Activity
[23] = Cytotoxicity against human Hep3B cells assessed as decrease in cell viability incubated for 48 hrs by MTT assay; type: cell-based, Hep 3B2; conditions: read-out: LD50; in short: as §2
[24] = Cytotoxicity against human Hep3B cells assessed as cell viability at 50 uM incubated for 48 hrs by MTT assay relative to control; type: cell-based, Hep 3B2; conditions: read-out: Activity; in short: as §1

Chain of Sigma non-opioid intracellular receptor 1 (Q60492 whole entry): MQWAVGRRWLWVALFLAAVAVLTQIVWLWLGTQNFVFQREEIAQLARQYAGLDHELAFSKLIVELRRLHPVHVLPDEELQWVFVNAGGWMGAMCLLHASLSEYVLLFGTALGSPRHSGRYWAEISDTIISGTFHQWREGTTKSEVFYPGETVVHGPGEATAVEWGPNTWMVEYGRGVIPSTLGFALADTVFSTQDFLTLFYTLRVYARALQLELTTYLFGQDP

Row | Compound | Ratio Ki [1] | viability at 48 h, 25 µM [2] | Ratio Ki [3] | viability at 48 h, 100 µM [5] | viability at 48 h, 10 µM [6] | CC50 at 48 h [7] | IC50 [8] | viability at 48 h, 50 µM [9] | Ki [10] | viability at 48 h, 10 µM [11] | viability at 48 h, 25 µM [12] | CC50 at 48 h [13] | viability at 48 h, 50 µM [14] | viability at 48 h, 100 µM [15] | IC50 [16] | viability at 48 h, 25 µM [17] | Ki [18] | viability at 48 h, 10 µM [19] | viability at 48 h, 100 µM [20] | Ki [21] | also measured
1 | O=C1CCc2ccccc2N1CCCCN1CCN(C2CCCCC2)CC1 | 0.75 | 81 to 111% | 14 | 94% | 83% | 265 µM | 38.29 µg/mL (≈ 104 µM) | 79% | 0.0015 µM | 91% | 75% | 493 µM | 86% | 52% | 35.79 µg/mL (≈ 96.8 µM) | 70% | 0.002 µM | 106% | 99% | 0.021 µM | Ratio Ki [4]: 5; viability at 25 µM [22]: 105%; CC50 at 48 h [23]: 81 µM; viability at 48 h, 50 µM [24]: 48%
2 | COc1cc2c(cc1OC)CN(CCCCn1nc(-c3ccccc3)oc1=O)CC2 | 32 | 80 to 94% | 1.8 | 39% | 84% | 69 µM | 27.63 µg/mL (≈ 67.5 µM) | 81% | 0.864 µM | 97% | 82% | 77 µM | 96% | 25% | 20.95 µg/mL (≈ 51.2 µM) | 75% | 0.027 µM | 85% | 95% | 1.6 µM | viability at 25 µM [22]: 88%; CC50 at 48 h [23]: 70 µM; viability at 48 h, 50 µM [24]: 58%
3 | O=C1CCc2ccccc2N1CCCCN1CCN(c2ccc(F)cc2)CC1 | 2.6 | 84 to 121% | 0.76 | 70% | 88% | 128 µM | 24.04 µg/mL (≈ 63 µM) | 70% | 0.021 µM | 127% | 78% | 63 µM | 116% | 41% | 21.34 µg/mL (≈ 55.9 µM) | 83% | 0.0081 µM | 99% | 60% | 0.016 µM | viability at 25 µM [22]: 86%; CC50 at 48 h [23]: 77 µM; viability at 48 h, 50 µM [24]: 54%
